# Screening data from PubChem.
# XiGFP reactiv – activators of inactive X chromosome reactivation, primary screen, imaging, XiGFP fibroblasts, GFP high-content imaging, set 2. XiGFP mouse fibroblasts, % GFP-positive cells imaging, 3 d; cells co-treated with 5-aza-dC sensitizer; scaled so ellipticine positive control = 100%. activation, % at 7.58 µM. 0.055% of 360,000 active;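 active = mean normalized replicate activation at least 10% and every replicate at or above 10%; inconclusive = only one of the two criteria met; inactive = mean below 10% and not all replicates reach 10%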;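 also: 0% = median of on-plate neutral control wells and 100% = ellipticine 6 µM median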
#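 Schedule: 3 d treatment, 15 min room-temperature fixation; system: 68-5-11 XiGFP fibroblast line; buffer or medium: DMEM plus 5-aza-dC sensitizer; control set: ellipticine 6 µM positive control; compound: one concentration, pinned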
# PvdQ inh – P. aeruginosa PvdQ acylase inhibitors, primary screen, biochemical, fluorescence, plate reader and imaging, single point; AID 488965, 2010; 0.063% of 340,000 active; inhibition, % at 10 µM; purified PvdQ acylase; PvdQ acylase [Pseudomonas aeruginosa LESB58]; in the data active = inhibition above about 30%, passing the limit was not always enough; inconclusive = no clear call, values can overlap the other calls;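 also: 0% = vehicle neutral wells and 100% = reference inhibitor wells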
# dFosB act-1 – activators of delta FosB homodimer, primary screen, biochemical, fluorescence polarization, TAMRA-CDK5 oligo, single point. Protein FosB (Mus musculus), P13346. purified delta FosB; percent of positive-control signal above neutral wells. activation, % at 25 µM. 0.99% of 340,000 active;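 active = mean activation above about 17%, with every replicate also reaching it, limit read from the data, passing the limit was not always enough; inconclusive = only one of the two conditions met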
# SR-BI DiI-HDL act – activators of SR-BI mediated DiI-HDL uptake, primary screen, ldlA[mSR-BI] CHO cells, DiI fluorescence; activation, % at 12.5 µM; 3 h; 100 = double the neutral-control signal; 0.096% of 320,000 active;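 active = mean replicate activation of at least 60% and every replicate at or above 60%; inconclusive = mean or all-replicate condition met, but not both; inactive = mean below 60% and not all replicates reaching 60%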;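 also: 0% = median plate neutral-control signal and 100% = twice that signal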
#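 Test system: SR-BI-overexpressing, LDLR-lacking CHO cells; Also added: labelled HDL, 10 µg/mL; Measured by: bottom-read cell fluorescence after medium removal, ex 550/em 595 nm; Timing: 3 h uptake period with compound, 37 °C; Buffer or medium: F12, 0.5% BSA, 25 mM HEPES; Doses: single compound concentration, delivered by pin transfer.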
# SR-BI HDL uptake – inhibitors of SR-BI mediated HDL lipid uptake, primary screen, ldlA[mSR-BI] cells, fluorescence, single point; Scavenger receptor class B member 1 (Mus musculus), Q61009; 0.96% of 320,000 active; inhibition, % at 12.5 µM; AID 488896, 2010; ldlA[mSR-BI] CHO cells, DiI-HDL uptake fluorescence, 3 h;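 active = mean replicate inhibition of at least 70% and a set share of replicates each scoring 70 or more; inconclusive = meets just one of the two criteria; inactive = fails both criteria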;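 also: 0% = median of neutral control wells and 100% = median of positive control wells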
# Target sequence (Q61009 whole entry, looked up): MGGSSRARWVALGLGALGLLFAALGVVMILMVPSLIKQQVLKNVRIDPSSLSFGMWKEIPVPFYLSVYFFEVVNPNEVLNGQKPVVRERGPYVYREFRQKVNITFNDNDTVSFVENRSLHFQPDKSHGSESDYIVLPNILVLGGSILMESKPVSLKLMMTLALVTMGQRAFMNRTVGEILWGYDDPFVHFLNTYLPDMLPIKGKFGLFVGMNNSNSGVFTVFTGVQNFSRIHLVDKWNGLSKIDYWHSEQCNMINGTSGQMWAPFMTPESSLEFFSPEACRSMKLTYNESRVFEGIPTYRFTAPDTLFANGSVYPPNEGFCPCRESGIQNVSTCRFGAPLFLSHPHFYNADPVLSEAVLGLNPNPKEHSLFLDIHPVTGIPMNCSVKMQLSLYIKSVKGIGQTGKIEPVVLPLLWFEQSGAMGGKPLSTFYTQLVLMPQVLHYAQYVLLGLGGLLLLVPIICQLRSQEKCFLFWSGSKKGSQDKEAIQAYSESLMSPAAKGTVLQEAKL
# Ecoli rRNA inh – reduced GFP signal of wild-type E. coli, primary screen, bacterial rRNA inhibitor project, GFP/RFP fluorescence, OD600, single point; 1.6% of 350,000 active; AID 720706, 2013; GFP signal change (wild-type ribosome), % (no concentration beside the values); E. coli WT GFP vs humanized-ribosome RFP mutants, 24 h; hits give low values; DMSO median 0, no signal -100;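 active = significant combined selectivity score with lowered wild-type GFP, culture density cut under 30%, mutant RFP and density less affected; inactive = any of these conditions unmet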
# dFosB act-2 – activators of mouse delta FosB DNA binding, confirmation, biochemical, fluorescence polarization, TAMRA-CDK5 oligo, cherry-picked samples. purified delta FosB; normalised: neutral wells 0, positive control 100. AID 588690, 2011. 2,400 tested, under 10 active. shares compounds with dFosB act-1. activation, % at 24.9 µM;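 active = highest replicate activation at or above 34% and every replicate reaching that threshold; inconclusive = meets only one of the two criteria; inactive = meets neither criterion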;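 also: higher polarization means more probe DNA bound by delta FosB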
# Active calls of the source: *; ? = inconclusive; . = not tested or not shown. Hits are enriched below; roughly 2.6% of the tested compounds scored in any of these assays.
SMILES,XiGFP reactiv,PvdQ inh,dFosB act-1,SR-BI DiI-HDL act,SR-BI HDL uptake,Ecoli rRNA inh,dFosB act-2
Cc1ccsc1/C=N/NC(=O)c1nnn(-c2nonc2N)c1CSc1ccccc1,0,-5,18*,19,-19,7,2
c1ccc(CCN2CCN=C2Nc2ccccc2)cc1,0,-11,-9,-1,1,20,.
Cc1ccc(NC(=O)CCC(=O)Nc2nnc(C3CCCCC3)s2)cc1,0,9,4,4,-4,5,.
CCC(C)NC(=O)Cn1c(=O)n(-c2ccc(OC)cc2)c(=O)c2ccc(C(=O)NCc3ccc(C)cc3)cc21 (stereo not given),0,-1,33*,-45,45,4,5
N/C(=N\OC(=O)COc1ccc(Cl)cc1Cl)c1cccnc1,0,12,24*,-16,16,.,-4
CC(=O)Oc1ccc(C(=O)Nc2cccc(C(=O)NC(C)(C)C)c2)cc1,0,-11,-4,-29,29,-25,.
COc1ccc(NC(=O)Nc2ccc3c(c2)C(=O)N([C@@H](C)CO)C[C@@H](C)[C@@H](CN(C)C(=O)c2ccccc2)OCCCC[C@H](C)O3)cc1,0,.,.,.,.,3,.
CCOC(=O)c1ccc(-n2cccc2/C=C2\NC(=O)NC2=O)cc1,0,-10,30*,-25,25,1,7
COc1ccc(Nc2nc(OC)nc(OC)n2)cc1,0,-10,-1,.,.,-5,.
CCOC(=O)c1c(C)[nH]c(C)c1S(=O)(=O)NCC1CCN(Cc2ccccc2F)CC1,0,-12,-8,19,-19,5,.
Cc1cc(NC(=O)c2cc([N+](=O)[O-])cc([N+](=O)[O-])c2)no1,1,.,.,.,.,-22,.
O=C(C1CCC(CNc2nc(=S)[nH]c3ccccc23)CC1)N1CCN(c2ccc(F)cc2)CC1 (stereo not given),0,-1,37*,-3,3,-14,1
O=C(Nc1ccccc1)Nc1snnc1C(=O)Nc1cccc(O)c1,0,-7,57*,-63,63,-16,1
CCC(OCC(O)CN1CCN(CCN2C(=O)c3cccc4cccc(c34)C2=O)CC1)c1ccccc1 (stereo not given),0,1,30*,-36,36,.,5
COc1cc(C(=O)NCc2ccc(C)cc2)ccc1OCc1c(C)noc1C,.,-11,25*,-32,32,.,6
CCN(CC)CCN(C(=O)c1ccc(C(=O)c2ccccc2)cc1)c1nc2c(OC)cccc2s1,0,-18,33*,-46,46,-34,6
COc1ccc(OC)c(/C=N/NC(=O)CSc2cc(C)nc3c(OC)cccc23)c1,0,-3,37*,-6,6,13,5
COCCCNc1nc(N)c([N+](=O)[O-])c(Nc2cc(OC)ccc2OC)n1,0,-14,-1,-13,13,9,.
C#CCn1c(=NC(=O)c2sc3ccccc3c2Cl)sc2cc(S(N)(=O)=O)ccc21,0,-23,77*,-24,24,.,-1
CCOc1ccc(-n2nnc3c(=O)n(CC(=O)NCc4ccco4)cnc32)cc1,0,-7,22*,18,-18,7,4
